Runt-SMMHC FRET: blocks binding of human RUNX1 Runt domain to CBFb-SMMHC. Q01196+Q13951. Cerulean-Runt/Venus-CBFb-SMMHC FRET ratio 530/480, 1 h. inhibition, % at 20 µM. 220,000 compounds, 0.74% hits. AID 1434;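 active = mean inhibition across duplicate retests at 20 µM reaching about 50%, limit read from the data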;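 note: inhibitors lower the FRET ratio by blocking Runt binding to CBFb-SMMHC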
Wee1 degr inh: blocks degradation of human Wee1 kinase; reporter increase, % at 5 µM; 220,000 compounds, 1.2% hits; AID 1321; HeLa Luc-Wee1K328M stability, luciferase luminescence; 100% = proteasome inhibitor MG132 effect; P30291;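 active = activation above the mean of all tested compounds plus 3 SD, set per screening run, cut at about 8.8% in these data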;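 note: cells exposed to compound for 20 h before luminescence read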
proKLK7 act: activates the human kallikrein-7 zymogen; activation, % at 7 µM; AID 652039; 370,000 compounds, 0.9% hits; purified proKLK7, EDANS-DABCYL substrate fluorescence; 100% is mature enzyme control, 0% vehicle; P49862;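 active = activation above the mean of all tested compounds plus 3 SD, computed per campaign excluding outliers beyond control limits, cut at about 13% in these data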
Target sequence (P49862 whole entry, looked up): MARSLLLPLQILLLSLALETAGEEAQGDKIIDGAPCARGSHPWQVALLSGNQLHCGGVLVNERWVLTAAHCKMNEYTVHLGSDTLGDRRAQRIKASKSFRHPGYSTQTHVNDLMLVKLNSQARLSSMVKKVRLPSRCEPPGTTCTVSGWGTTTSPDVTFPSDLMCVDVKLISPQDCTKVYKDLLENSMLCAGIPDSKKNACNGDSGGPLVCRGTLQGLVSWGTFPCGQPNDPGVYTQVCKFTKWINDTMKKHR
Runt-CBFb FRET: inhibitors of human RUNX1 Runt domain binding to CBFb. Q01196+Q13951. Cerulean-Runt/Venus-CBFb FRET ratio 530/480, 1 h. inhibition, % at 20 µM. 220,000 compounds, 0.46% hits;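 active = inhibition over about 50% at 20 µM in the single-dose screen, limit read from the data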
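Doses: 20 µM compound in 1% DMSO | Material: Cerulean-labeled Runt domain protein | Amount: Each fluorescent fusion protein 100 nM | Schedule: Two 1 h room-temperature incubations shielded from light | Measured by: FRET fluorescence | Evaluation: Loss of energy transfer signal | Controls: Unlabeled CBFb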
RanGTP-Imp inh: inhibitors of RanGTP-importin-beta interaction, primary screen, biochemical, FRET, CFP-Ran, YFP-importin-beta, homogeneous. cell-free CFP-Ran/YFP-importin-beta FRET ratio. inhibition, % (no concentration beside the values). 300,000 compounds, 1.1% hits;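 active = more than half of the replicate wells show a fall in the fluorescence ratio signal beyond about 16%, limit read from the data, passing the limit was not always enough; inconclusive = exactly half of the replicate wells pass the set limit; inactive = fewer than half of replicates pass the limit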
AI-2 QS modul: modulates the Vibrio harveyi AI-2 quorum sensing system; Vibrio harveyi JMH597 AI-2 luminescence/OD600 ratio, 9 h; active compounds read low; strain lacks LuxN and CqsS sensors; 0 = neutral-control median; activity change, % at 7.5 µM; 300,000 compounds, 0.4% hits; in the data active = activity change below about -75%, passing the limit was not always enough; inconclusive = no clear call, values can overlap the other calls;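 note: luminescence divided by OD600 gain over 9 h not by final OD600 alone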
Numbers stand for hits; . = inactive; ? = inconclusive; / = not tested or not shown. An excerpt weighted towards active compounds, which were near 2.9% of everything screened.

SMILES	Runt-SMMHC FRET	Wee1 degr inh	proKLK7 act	Runt-CBFb FRET	RanGTP-Imp inh	AI-2 QS modul
COc1cccc(NC(=O)Nc2nc3ncccn3c2-c2ccc(C)cc2)c1	/	/	.	/	/	/
COc1cccc(COc2cc3ccccc3nc2C)c1	.	.	.	.	.	-89.1
CC1(C)CC(=O)C=C(c2cccc(Br)c2)C1	/	/	.	/	/	/
Cc1cc(=O)oc2c3c(cc(OCC(=O)NCc4cccnc4)c12)OC(C)(C)CC3	/	/	.	/	.	.
CCOc1ccc(C2C3=C(CC(C)(C)CC3=O)N(CC(=O)O)C3=C2C(=O)CC(C)(C)C3)cc1OCC	/	/	.	/	.	.
CCN(CC)CCC(=O)NN	.	.	.	.	.	.
Cn1c(=O)c2c(nc(Sc3ncnn3CC(=O)NC(C)(C)C)n2C)n(C)c1=O	.	10	.	.	.	.
COc1ccc(/C=N/NC(=O)c2cccc(OC(F)(F)C(F)F)c2)cc1O	.	.	.	.	.	.
Clc1cncc(Cl)c1NNc1c2ccccc2nc2ccccc12	83	.	.	128	23	.
S=C(NCc1ccccc1)Nc1cccc(Cl)c1	.	.	.	.	.	-78
CCCOc1ccc(/C(O)=C2/C(=O)C(=O)N(CCCn3ccnc3)C2c2ccc(C)o2)cc1 (configuration not stated)	.	9.7	.	.	.	.
CC1CCCCN1S(=O)(=O)c1ccc(C(=O)Nc2ccccc2-c2nc3ccccc3[nH]2)cc1 (configuration not stated)	.	11	.	.	.	.
COc1cccc(C(=O)NNc2c3ccccc3nc3ccccc23)c1	/	/	.	/	16	.
COc1cc(CN2CCN(CCCc3ccccc3)CC2CCO)cc(OC)c1 (configuration not stated)	/	/	.	/	27	.
Cc1c(Cl)cccc1NS(=O)(=O)c1c(C(=O)N2CCOCC2)c(C)n(C)c1C	/	/	.	/	?	.
CCOC(=O)Nc1ccc2c(COC(=O)c3ccccc3O)cc(=O)oc2c1	/	/	.	/	?	.
CCN(CC)c1ccc2cc(-c3nnc(-c4ccc(Br)cc4)o3)c(=O)oc2c1	/	.	/	/	/	/
COc1ccc(/C=N/NC(=O)c2cc(=O)[nH]c3ccccc23)cc1OC	.	.	.	.	.	.
Cc1ccc(C2=CC(c3ccccc3)n3ncnc3N2)cc1 (configuration not stated)	/	/	53.4	/	.	.
Cc1cc(-c2cc(NC(=O)Cc3c[nH]c4ccccc34)ccc2N(C)c2cccnc2)ccc1F	/	/	.	/	/	/
O=C(NNC(=O)c1ccccc1OCc1ccccc1Cl)c1csc(N2CCOCC2)n1	/	/	.	/	.	.
COC(=O)[C@]12C[C@H](CC(=O)N3CCOCC3)C(=O)N(Cc3ccccc3)C1=C[C@H](C(C)(C)C)O[C@@H]2C	/	/	.	/	/	/
CC(C)(C)Nc1c2ccccc2nc2ccccc12	/	/	.	/	28	.
COc1ccc(CC(=O)Nc2nc(-c3cccc([N+](=O)[O-])c3)cs2)cc1	.	10	.	.	.	.
O=[N+]([O-])c1cccc(P(=O)(O)c2cccc([N+](=O)[O-])c2)c1	.	25	.	.	.	.
SMILES	Runt-SMMHC FRET	Wee1 degr inh	proKLK7 act	Runt-CBFb FRET	RanGTP-Imp inh	AI-2 QS modul
CN1CCc2c(n(CC(O)CN3CCN(CCO)CC3)c3ccccc23)C1=O (configuration not stated)	.	.	.	.	.	.
CSCc1ccc(C(=O)NC(C)c2cnn(-c3ccccn3)c2C)o1 (configuration not stated)	/	/	.	/	.	.
Nc1c(C(=O)NCCN2CCOCC2)c2nc3ccccc3nc2n1CCc1ccccc1	.	.	.	74	85	.
Cc1ccc(C2CC(c3ccc(Br)cc3)=NN2C(=O)CSC2=NN3CCCC(=O)N=C3S2)cc1 (configuration not stated)	/	/	.	/	.	.
COc1ccccc1N(C)S(=O)(=O)c1ccc(Cl)c(C(=O)Nc2ccccc2N2CCOCC2)c1	/	/	.	/	/	/
O=C(CNC(=O)c1ccco1)NCC(=O)OCc1ccc(Cl)cc1	.	.	.	.	.	/
Cc1ccc(COc2ccc(C)nc2[N+](=O)[O-])cc1	.	8.8	.	.	.	.
CC(=O)c1sc2nc(-c3cccs3)ccc2c1N	82.8	.	.	.	.	.
O=C(CSc1nc(Cc2ccccc2)nc2ccccc12)c1ccc2c(c1)OCCO2	.	.	.	.	?	.
COc1ccc(/C=C(/C(=O)c2cccs2)N2C=CC=CC2=C(C#N)C#N)cc1	.	.	.	.	21.8	.
COC(=O)[C@]12C[C@H](CC(=O)NCCCCc3ccccc3)C(=O)N(CCC3=CCCCC3)C1=C[C@H](C1CCCC1)O[C@@H]2C	/	/	.	/	/	/
Cc1ccc2oc(C(=O)N3CCN(Cc4ncccc4C)CC3)c(C)c2c1	/	/	.	/	.	.
Cn1c(NCc2ccccc2)nc2c1c(=O)n(Cc1ccc(Br)cc1)c(=O)n2C	.	.	.	.	.	.
Cc1ccc(C(=O)Nc2sc3c(c2C(=O)NCc2ccco2)CCCC3)cc1	.	.	.	.	.	/
CC(C)N1CCc2c(sc(NC(=O)c3ccco3)c2C(N)=O)C1	/	/	.	/	101	.
CCCCC(NC(=O)COc1cc2c(c3oc(=O)cc(C)c13)CCC(C)(C)O2)C(=O)O (configuration not stated)	/	/	.	/	.	.
CN(C)C=Nc1nc2c(Br)ccc(Br)c2cc1C(=O)NCC(C)(C)C	/	/	.	/	/	/
O=C(/C=C/Nc1nccs1)C(F)(F)Cl	71	.	.	.	.	.
O=C(Nc1ccccc1-c1nc2ccccc2[nH]1)c1ccc(S(=O)(=O)N2CCCCC2)cc1	.	.	.	.	.	.
NC(=O)c1nsc(C(=O)N(CCc2ccccc2)C(C(=O)NC2CCCC2)c2ccco2)c1N (configuration not stated)	.	.	.	.	88.5	.

Compound activity: PubChem, several laboratories
